Reference: ChEMBL document CHEMBL4732210, “Discovery of new phenyl sulfonyl-pyrimidine carboxylate derivatives as the potential multi-target drugs with effective anti-Alzheimer's action: Design, synthesis, crystal structure and in-vitro biological evaluation” (Eur J Med Chem, 2021)
Calls of active or inactive are those of the source. The rule behind the calls is not given here.

Columns and labels:
[1] = organism: Homo sapiens; test: Selectivity index, ratio of IC50 for BuChE in human serum to IC50 for AChE in human erythrocytes measured by DTNB reagent based Ellman's method; assay type: cell-based
[2] = biological target: Amyloid-beta precursor protein (Homo sapiens) (UniProt P05067); test: Inhibition of self-induced amyloid beta (1 to 42) (unknown origin) aggregation assessed as reduced particle size at 10 uM measured after 48 hrs by Dynamic light scattering analysis
Procedure, shortened: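 Aβ1-42 stock (100 μM) in PBS pH 7.4, […], incubated with compound (10 μM) in the dark at 37 °C for 48 h. Particle size distribution then measured by dynamic light scattering.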

[3] = biological target: Acetylcholinesterase (Homo sapiens) (UniProt P22303); test: Inhibition of AChE in human erythrocytes assessed as inhibition of AChE-induced amyloid beta(1 to 42) aggregation at Abeta42:compound concentration ratio of 10:20 measured after 48 hrs by thioflavin-T assay; assay type: cell-based; details: Erythrocyte
Procedure, shortened: (§1)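 Aβ1-42 (stock in 1% ammonium hydroxide; final 10 μM) plus human erythrocyte AChE. Incubated 48 h at 37 °C with or without compound (5, 10, 20 μM; DMSO stock diluted in PBS pH 7.4). Then diluted in 50 mM glycine-NaOH pH 8.0 containing 5 μM thioflavin T. Fluorescence normalised to control; three separate experiments.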

[4] = biological target: Acetylcholinesterase (Homo sapiens) (UniProt P22303); test: Inhibition of AChE in human erythrocytes assessed as inhibition of AChE-induced amyloid beta (1 to 42) aggregation by measuring reduced particle size at 10 uM measured after 48 hrs by Dynamic light scattering analysis; assay type: cell-based; details: Erythrocyte
Procedure, shortened: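 Aβ1-42 with AChE (10 unit/mL) incubated with compound at 10 μM in PBS pH 7.4, in the dark for 48 h at 37 °C. Particle size distribution then measured by dynamic light scattering.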

[5] = tested on: MC65; test: Neuroprotective activity in human MC65 cells cultured in TC-deficient medium assessed as inhibition of TC-deficiency induced oxidative stress by measuring increase in cell viability at 1 to 80 uM measured after 12 hrs by MTT assay; assay type: functional, cell-based; details: dose 1-80 µM
Procedure, shortened: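 MC65 cells grown in MEM, PBS-washed and resuspended in MEM, then seeded at 5×10⁴ cells/well with or without TC. Compounds (80–1 μM) added to TC-free wells and incubated 12 h at 37 °C. MTT (5 mg/ml) added for a further 4 h; formazan dissolved in DMSO:H₂O 1:1 and read at 570 nm. Viability expressed as % of +TC control. Triplicate wells, three runs.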

[6] = biological target: Acetylcholinesterase (Homo sapiens) (UniProt P22303); test: Inhibition of AChE in human erythrocytes assessed as inhibition of AChE-induced amyloid beta(1 to 42) aggregation at Abeta42:compound concentration ratio of 10:10 measured after 48 hrs by thioflavin-T assay; assay type: cell-based; details: Erythrocyte; procedure, shortened: as §1
[7] = biological target: Amyloid-beta precursor protein (Homo sapiens) (UniProt P05067); test: Inhibition of amyloid beta (1 to 42) (unknown origin) aggregation at 22 uM measured after 24 hrs by Transmission electron microscopy method
Procedure, shortened: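 Aβ1-42 (44 μM) co-incubated with compound (22 μM) at 37 °C for 24 h. 10 μL aliquots placed on carbon-coated copper grids, stained with 1% uranyl acetate, blotted and dried 15 min at room temperature. Fibril morphology imaged by […]TEM. Controls were Aβ1-42 alone at 37 °C for 24 h and Aβ1-42 alone at 0 h.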

[8] = biological target: Acetylcholinesterase (Homo sapiens) (UniProt P22303); test: Non-competitive inhibition of AChE in human erythrocytes assessed as ratio of Vmax to Km at 100 nM measured at 2 mins interval for 10 mins by Lineweaver-Burk plot analysis; assay type: cell-based; details: Erythrocyte
Procedure, shortened: (§2)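 Human AChE kinetics in the Ellman DTNB assay. Inhibitor at 25, 50 and 100 nM, each with six ATCI concentrations, against an inhibitor-free series. Activity read every 2 min over 10 min. Km and Vmax from Michaelis–Menten non-linear regression; mechanism from Lineweaver–Burk plots; Ki from Dixon plot over four inhibitor concentrations and from slope/intercept replots. Triplicate.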

[9] = biological target: Acetylcholinesterase (Homo sapiens) (UniProt P22303); test: Non-competitive inhibition of AChE in human erythrocytes assessed as ratio of Vmax to Km at 50 nM measured at 2 mins interval for 10 mins by Lineweaver-Burk plot analysis; assay type: cell-based; details: Erythrocyte; procedure, shortened: as §2
[10] = biological target: Acetylcholinesterase (Homo sapiens) (UniProt P22303); test: Non-competitive inhibition of AChE in human erythrocytes assessed as ratio of Vmax to Km at 25 nM measured at 2 mins interval for 10 mins by Lineweaver-Burk plot analysis; assay type: cell-based; details: Erythrocyte; procedure, shortened: as §2
[11] = biological target: Acetylcholinesterase (Homo sapiens) (UniProt P22303); test: Non-competitive inhibition of AChE in human erythrocytes assessed as decrease in Vmax with constant Km measured at 2 mins interval for 10 mins by Lineweaver-Burk plot analysis; assay type: cell-based; details: Erythrocyte; procedure, shortened: as §2

Sequence of Acetylcholinesterase (Homo sapiens) (P22303 whole entry): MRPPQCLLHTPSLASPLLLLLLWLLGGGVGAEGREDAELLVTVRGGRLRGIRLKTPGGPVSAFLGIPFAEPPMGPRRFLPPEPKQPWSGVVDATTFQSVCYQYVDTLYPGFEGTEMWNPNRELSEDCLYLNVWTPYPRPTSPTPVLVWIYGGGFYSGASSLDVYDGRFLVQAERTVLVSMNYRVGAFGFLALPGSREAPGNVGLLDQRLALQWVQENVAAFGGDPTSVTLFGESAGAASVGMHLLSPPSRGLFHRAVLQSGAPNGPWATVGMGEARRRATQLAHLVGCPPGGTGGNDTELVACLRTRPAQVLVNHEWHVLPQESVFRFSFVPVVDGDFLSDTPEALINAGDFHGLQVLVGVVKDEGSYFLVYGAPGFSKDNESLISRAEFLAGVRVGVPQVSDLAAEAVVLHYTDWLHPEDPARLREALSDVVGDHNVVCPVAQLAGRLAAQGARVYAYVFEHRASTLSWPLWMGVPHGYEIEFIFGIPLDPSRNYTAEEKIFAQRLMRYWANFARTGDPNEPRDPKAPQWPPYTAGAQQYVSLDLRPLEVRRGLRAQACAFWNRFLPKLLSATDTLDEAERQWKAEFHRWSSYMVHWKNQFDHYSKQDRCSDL
Sequence of Amyloid-beta precursor protein (Homo sapiens) (P05067 whole entry): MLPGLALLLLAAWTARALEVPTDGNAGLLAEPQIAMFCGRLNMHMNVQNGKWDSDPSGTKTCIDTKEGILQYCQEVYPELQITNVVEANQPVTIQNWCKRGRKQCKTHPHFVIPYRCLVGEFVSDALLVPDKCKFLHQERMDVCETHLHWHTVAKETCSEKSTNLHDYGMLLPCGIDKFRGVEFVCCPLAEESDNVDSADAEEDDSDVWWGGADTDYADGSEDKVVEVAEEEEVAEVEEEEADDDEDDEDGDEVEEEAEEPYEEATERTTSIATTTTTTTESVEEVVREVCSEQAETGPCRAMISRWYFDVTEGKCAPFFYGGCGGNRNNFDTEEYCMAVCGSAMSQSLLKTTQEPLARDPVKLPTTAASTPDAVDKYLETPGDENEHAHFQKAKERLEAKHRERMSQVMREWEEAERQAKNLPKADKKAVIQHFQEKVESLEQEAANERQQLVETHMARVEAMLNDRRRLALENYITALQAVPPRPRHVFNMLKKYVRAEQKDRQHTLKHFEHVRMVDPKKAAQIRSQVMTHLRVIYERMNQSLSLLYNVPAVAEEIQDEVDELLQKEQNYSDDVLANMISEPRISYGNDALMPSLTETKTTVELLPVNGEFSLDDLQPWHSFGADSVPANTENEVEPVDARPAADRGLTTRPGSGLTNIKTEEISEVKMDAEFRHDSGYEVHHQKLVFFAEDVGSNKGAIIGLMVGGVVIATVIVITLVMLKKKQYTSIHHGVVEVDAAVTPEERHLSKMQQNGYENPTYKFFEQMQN

| SMILES | Ratio IC50 [1] | further results |
| --- | --- | --- |
| CCOC(=O)c1c(C)nc(N2CCN(S(=O)(=O)c3ccc(NC(C)=O)c(F)c3)CC2)nc1-c1ccccc1 | 0.35 | – |
| CCOC(=O)c1c(C)nc(N2CCN(S(=O)(=O)c3ccc(N)c(OC)c3)CC2)nc1-c1ccc(OC)cc1 | 0.36 | – |
| CCOC(=O)c1c(C)nc(N2CCN(S(=O)(=O)c3ccc(NC(C)=O)c(F)c3)CC2)nc1-c1ccc(OC)c(OC)c1 | 0.41 | – |
| CCOC(=O)c1c(C)nc(N2CCN(S(=O)(=O)c3ccc(N)c(OC)c3)CC2)nc1-c1ccc(OC)c(OC)c1 | 0.4 | – |
| CCOC(=O)c1c(C)nc(N2CCN(S(=O)(=O)c3ccc(N)cc3)CC2)nc1-c1ccc(OC)c(OC)c1 | 0.31 | – |
| CCOC(=O)c1c(C)nc(N2CCN(S(=O)(=O)c3ccc(NC(C)=O)c(OC)c3)CC2)nc1-c1ccccc1 | 0.42 | – |
| CCOC(=O)c1c(C)nc(N2CCN(S(=O)(=O)c3ccc(N)c(Cl)c3)CC2)nc1-c1ccc(OC)c(OC)c1 | 0.28 | inhibition [2]: Active; inhibition [3]: 35.3%; inhibition [4]: Active; Activity [5]: Active; inhibition [6]: 22.2%; inhibition [7]: Active |
| CCOC(=O)c1c(C)nc(N2CCN(S(=O)(=O)c3ccc(NC(C)=O)cc3)CC2)nc1-c1ccc(OC)c(OC)c1 | 0.35 | – |
| CCOC(=O)c1c(C)nc(N2CCN(S(=O)(=O)c3ccc(NC(C)=O)c(OC)c3)CC2)nc1-c1ccc(OC)c(OC)c1 | 0.38 | – |
| CCOC(=O)c1c(C)nc(N2CCN(S(=O)(=O)c3ccc(N)c(OC)c3)CC2)nc1-c1ccccc1 | 0.29 | – |
| CCOC(=O)c1c(C)nc(N2CCN(S(=O)(=O)c3ccc(N)c(Cl)c3)CC2)nc1-c1ccc(OC)cc1 | 0.43 | – |
| CCOC(=O)c1c(C)nc(N2CCN(S(=O)(=O)c3ccc(N)cc3)CC2)nc1-c1ccc(OC)cc1 | 0.33 | – |
| CCOC(=O)c1c(C)nc(N2CCN(S(=O)(=O)c3ccc(N)c(F)c3)CC2)nc1-c1ccc(OC)c(OC)c1 | 0.37 | – |
| CCOC(=O)c1c(C)nc(N2CCN(S(=O)(=O)c3ccc(N)c(F)c3)CC2)nc1-c1ccc(OC)cc1 | 0.64 | – |
| CCOC(=O)c1c(C)nc(N2CCN(S(=O)(=O)c3ccc(NC(C)=O)c(F)c3)CC2)nc1-c1ccc(OC)cc1 | 0.42 | – |
| CCOC(=O)c1c(C)nc(N2CCN(S(=O)(=O)c3ccc(NC(C)=O)cc3)CC2)nc1-c1ccccc1 | 0.54 | – |
| CCOC(=O)c1c(C)nc(N2CCN(S(=O)(=O)c3ccc(NC(C)=O)c(OC)c3)CC2)nc1-c1ccc(OC)cc1 | 0.4 | – |
| CCOC(=O)c1c(C)nc(N2CCN(S(=O)(=O)c3ccc(N)c(Cl)c3)CC2)nc1-c1ccccc1 | 0.57 | – |
| CCOC(=O)c1c(C)nc(N2CCN(S(=O)(=O)c3ccc(NC(C)=O)cc3)CC2)nc1-c1ccc(OC)cc1 | 0.42 | – |
| CCOC(=O)c1c(C)nc(N2CCN(S(=O)(=O)c3ccc(NC(C)=O)c(Cl)c3)CC2)nc1-c1ccc(OC)cc1 | 0.4 | – |
| CCOC(=O)c1c(C)nc(N2CCN(S(=O)(=O)c3ccc(NC(C)=O)c(Cl)c3)CC2)nc1-c1ccc(OC)c(OC)c1 | 0.23 | Vmax/Km [8]: 0.056; inhibition [2]: Active; Vmax/Km [9]: 0.076; Vmax/Km [10]: 0.094; inhibition [3]: 51.3%; inhibition [4]: Active; inhibition [11]: Active; inhibition [6]: 35.5%; inhibition [7]: Active |
| CCOC(=O)c1c(C)nc(N2CCN(S(=O)(=O)c3ccc(NC(C)=O)c(Cl)c3)CC2)nc1-c1ccccc1 | 0.61 | – |
